Laboratory results: ChEMBL document CHEMBL1129442, “Synthesis and structure-activity relationship of pyrazolo[3,4-d]pyrimidines: potent and selective adenosine A1 receptor antagonists” (J Med Chem, 1996)

Experiments:
Adenosine receptor A1 = target: T1, Adenosine receptor A1 (Rattus norvegicus, UniProt P25099); test: Displacement of [3H]N6-PIA from Adenosine A1 receptor from rat whole brain
T1 sequence (P25099 whole entry): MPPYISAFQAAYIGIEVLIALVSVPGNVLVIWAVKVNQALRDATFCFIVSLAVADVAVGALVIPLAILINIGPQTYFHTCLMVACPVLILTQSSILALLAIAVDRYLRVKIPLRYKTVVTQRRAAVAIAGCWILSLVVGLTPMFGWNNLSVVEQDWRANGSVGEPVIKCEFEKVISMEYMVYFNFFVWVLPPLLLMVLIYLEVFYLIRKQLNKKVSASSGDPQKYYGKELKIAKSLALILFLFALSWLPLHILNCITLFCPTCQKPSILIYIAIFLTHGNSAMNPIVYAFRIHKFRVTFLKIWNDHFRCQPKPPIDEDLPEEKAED
Method in brief: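 Rat whole-brain membranes (100 µg, pretreated with 0.1 U/mg adenosine deaminase, 10 min, 37 °C) incubated 90 min at 25 °C with 1 nM (R)-[3H]-N6-PIA in 50 mM Tris-HCl pH 7.4. Test compound given at ≥12 concentrations, final Me2SO 1%, 2% or 5%. Nonspecific binding defined with 10 µM 2-chloroadenosine. Bound ligand collected by filtration on glass fiber filters. Ki derived from IC50 via Cheng-Prusoff (Kd 1 nM). At least two experiments in duplicate, mean ± SEM.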

Adenosine receptor A2a = Adenosine receptor A2a (Rattus norvegicus, UniProt P30543); test: Inhibition of [3H]CGS-21680 binding to Adenosine A2A receptor of rat striatal membranes; format: cell membranes, Membrane
Method in brief: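 Rat striatal membranes (150 µg, adenosine deaminase-pretreated) incubated 120 min at 25 °C with 5 nM [3H]CGS 21680 in 50 mM Tris-HCl, 10 mM MgCl2, pH 7.4. Test compound given at ≥12 concentrations, final Me2SO 1%, 2% or 5%. Nonspecific binding defined with 20 µM 2-chloroadenosine. Bound ligand filtered as for the A1 assay. Ki derived from IC50 via Cheng-Prusoff (Kd 14.9 nM). At least two experiments in duplicate, mean ± SEM.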

[1] = target: Adenosine receptors; A1 & A2a (Rattus norvegicus) (UniProt P25099+P30543); test: Ratio of Binding Constants for adenosine A2A and A1 receptors; format: protein assay
[2] = target: Adenosine receptor A2a (Rattus norvegicus) (UniProt P30543); test: Percent inhibition of [3H]CGS-21680 binding to Adenosine A2A receptor rat striatal membranes; format: cell membranes; conditions: Membrane, concentration not given here
Adenosine receptor A2a (Rattus norvegicus), sequence (P30543 whole entry): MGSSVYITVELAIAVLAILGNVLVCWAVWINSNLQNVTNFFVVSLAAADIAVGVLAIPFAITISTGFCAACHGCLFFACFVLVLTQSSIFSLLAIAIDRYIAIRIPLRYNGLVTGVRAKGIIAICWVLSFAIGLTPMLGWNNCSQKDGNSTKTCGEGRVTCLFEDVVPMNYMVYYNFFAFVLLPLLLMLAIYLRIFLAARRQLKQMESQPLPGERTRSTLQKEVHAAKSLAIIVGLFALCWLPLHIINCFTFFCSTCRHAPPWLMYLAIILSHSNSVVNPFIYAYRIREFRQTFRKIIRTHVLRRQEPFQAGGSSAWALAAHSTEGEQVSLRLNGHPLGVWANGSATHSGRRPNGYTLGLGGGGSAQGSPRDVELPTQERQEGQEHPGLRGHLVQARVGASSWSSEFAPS

Adenosine receptor A2a, sequence (P30543 whole entry): as above
Adenosine receptors; A1 & A2a (Rattus norvegicus), sequence (P30543 whole entry, looked up, one chain of several): as the sequence (P30543 whole entry) above

Ki (Adenosine receptor A1) [nM] | Ki (Adenosine receptor A2a) [nM] | Ratio [1] | inhibition [2] [%] | SMILES
1.08 | 35.3 | 33 | – | CCCC(Sc1nc(N)c2cnn(-c3ccccc3)c2n1)C(N)=O (centres undefined)
1.56 | 44.5 | 29 | – | CCC(Sc1nc(N)c2cnn(-c3ccccc3)c2n1)C(N)=O (centres undefined)
– | – | 79 | – | CCCC(Sc1nc(S)c2cnn(-c3ccccc3)c2n1)C(N)=O (centres undefined)
– | – | > 78 | 44 | CC(C)C(Sc1nc(S)c2cnn(-c3ccccc3)c2n1)C(N)=O (centres undefined)
6.81 | – | > 5900 | 12 | CCCCC(Sc1nc(SC)c2cnn(-c3ccccc3)c2n1)C(N)=O (centres undefined)
0.939 | 88.3 | 94 | – | CCCCC(Sc1nc(N)c2cnn(-c3ccccc3)c2n1)C(N)=O (centres undefined)
– | – | 56 | – | CCC(Sc1nc(S)c2cnn(-c3ccccc3)c2n1)C(N)=O (centres undefined)
8.4 | 796 | 95 | – | CCC(Sc1nc(SC)c2cnn(-c3ccccc3)c2n1)C(N)=O (centres undefined)
2.73 | 147 | 54 | – | CC(C)C(Sc1nc(N)c2cnn(-c3ccccc3)c2n1)C(N)=O (centres undefined)
7.55 | 4380 | 580 | – | CCCC(Sc1nc(SC)c2cnn(-c3ccccc3)c2n1)C(N)=O (centres undefined)
37.2 | – | > 270 | 52 | CCCCC(Sc1nc(S)c2cnn(-c3ccccc3)c2n1)C(N)=O (centres undefined)
15.7 | – | > 1300 | 37 | CSc1nc(SC(C(N)=O)C(C)C)nc2c1cnn2-c1ccccc1 (centres undefined)
256 | – | – | – | CC(C)C(Sc1nc2c(cnn2-c2ccccc2)c(=S)[nH]1)C(N)=O (centres undefined)
155 | 8750 | – | – | CCC(Sc1nc2c(cnn2-c2ccccc2)c(=S)[nH]1)C(N)=O (centres undefined)
0.745 | 247 | 332 | – | CCCCC(Sc1nc(NC)c2cnn(-c3ccccc3)c2n1)C(N)=O (centres undefined)
56.3 | 4450 | – | – | CCCC(Sc1nc2c(cnn2-c2ccccc2)c(=S)[nH]1)C(N)=O (centres undefined)
